We go through 17 compounds from ChEMBL document CHEMBL1122607, “Heterocyclic analogues of chlorcyclizine with potent hypolipidemic activity” (J Med Chem, 1984).

Where only a bound is given, the exact number is not on record here.

Series [1] relates to Rattus norvegicus. Description: Hypolipidemic activity was measured as reduction in rat serum triglyceride after oral administration in male Wistar rats at 100 mg / (kg day). In kind it is functional. The procedure, abridged: (§1)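 Cholesterol-fed rats given the test compound orally by gavage on the last 3 days, with controls receiving vehicle (0.5% tragacanth mucilage). After overnight starvation, rats were killed under CO2 3 h after the last dose and bled by cardiac puncture. Serum cholesterol and triglyceride were measured by autoanalyzer and expressed as percentage reduction from control levels, with Student's t test.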

The subject of series [2] is Rattus norvegicus. Description: Hypolipidemic activity was measured as reduction in rat serum cholesterol after oral administration in male Wistar rats at 100 mg / (kg day). In kind it is functional. The procedure, abridged: as §1
The subject of series [3] is Rattus norvegicus. Description: Hypolipidemic activity was measured as reduction in rat serum triglyceride after oral administration in male Wistar rats at 30 mg / (kg day). It counts as functional. The procedure, abridged: as §1
Series [4] has as its system Rattus norvegicus. As to the kind of experiment: Hypolipidemic activity was measured as reduction in rat serum cholesterol after oral administration in male Wistar rats at 30 mg / (kg day). In kind it is functional. The procedure, abridged: as §1
Series [5] has as its system Rattus norvegicus. Description: Hypolipidemic activity was measured as reduction in rat serum triglyceride after oral administration in male Wistar rats at 10 mg / (kg day). It counts as functional. The procedure, abridged: as §1
For series [6], the system named is Rattus norvegicus. Description: Hypolipidemic activity was measured as reduction in rat serum cholesterol after oral administration in male Wistar rats at 100 mg/(kg day). In kind it is functional. The procedure, abridged:
as §1

Series [7] has as its system Rattus norvegicus. Description: Hypolipidemic activity was measured as reduction in rat serum cholesterol after oral administration in male Wistar rats at 10 mg / (kg day). It counts as functional. The procedure, abridged:
as §1

For series [8], the system named is Rattus norvegicus. Description: Minimum effective dose (MED) is the dose (mg/kg)that cause significant reduction in serum cholesterol of 30% compared to concurrent controls. In kind it is functional. Details: unit: mg/kg. The procedure, abridged:
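MED was calculated from the log dose/response curve as the dose giving a statistically significant 30% fall in serum cholesterol versus concurrent controls. Measured in the 3-day oral cholesterol-fed rat screen, or in a 2-week test: groups of eight young male Wistar rats on cholesterol/cholic acid-supplemented or normal diet, dosed orally by gavage daily for 14 days, vehicle 0.5% tragacanth mucilage.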

A short description of series [9]: The therapeutic safety margin (TSM) is the ratio of the minimum lethal dose (mg/kg)to the MED. In kind it is ADME, organism-based. Conditions: in vivo. The procedure, abridged:
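Young male Wistar rats, eight per group, on cholesterol/cholic acid-supplemented or normal diet; graded oral gavage doses daily for 14 days; vehicle controls (0.5% tragacanth mucilage). Mortalities recorded to give the minimum lethal daily dose. After overnight fasting, serum cholesterol assayed by autoanalyzer. MED is the dose giving a significant (t test) 30% cholesterol fall, from the log dose/response curve. TSM = minimum lethal dose/MED.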

Turning to `Cc1cc(C(OCCN2CCCC2)c2ccc(C(C)C)cc2)sn1` (stereo not given), the Reduction came out at 2% in series [1] and 30% in series [2].

For `Cc1ccc(C(c2sncc2C)N2CCN(C)CC2)cc1C` (stereo not given), the Reduction in series [3] worked out at 9%; in series [4], 15%; in [1], 73%; in [5], 21%; in [6], 74%; in [7], 20%.

With `Cc1ccccc1C(c1c(C)noc1C)N1CCNCC1` (stereo not given), the Reduction in series [3] is 21%; in [4], 26%; in series [1], 80%; in series [5] it was 46%; in series [6], 76%; in [7], 2%.

Consider `Cc1ccccc1C(c1nccn1C)N1CCN(C)CC1` (stereo not given), for which the Reduction in series [1] amounted to 29%; in series [2], 5%.

As for `Cc1cc(C(c2ccc(C(C)C)cc2)N2CCN(CCO)CC2)sn1` (stereo not given), the Reduction in series [3] was found to be 14%; in [4] it was 67%; in series [1] it was 73%; in [5], 0%; in series [6], 73%; in series [7] it was 23%. Moreover, the MED in [8] was found to be 15. The therapeutic safety margin (minimum lethal dose / MED) in [9] was determined as 20.

As to `CCOc1ccccc1C(c1cc(C)ns1)N1CCN(C)CC1` (stereo not given), the Reduction is 35% in [1] and 25% in series [2].

As for `Cc1cc(C(c2ccc(C(C)C)cc2)N2CCN(C(=O)c3ccccc3)CC2)sn1` (stereo not given), the Reduction in series [1] is 16%; in [2], 26%.

On to `Cc1cc(C(c2ccc(C)c(C)c2)N2CCN(C)CC2)sn1` (stereo not given), for which the Reduction in series [1] is listed as 1%; in [2], 11%.

For `Cc1cc(C(c2cccc(C(F)(F)F)c2)N2CCN(C)CC2)sn1` (stereo not given), the values for the Reduction in series [1] and in series [2] were 30% and 8%, respectively.

For the compound `Cc1cc(C(c2ccc(F)cc2)N2CCN(C)CC2)sn1` (stereo not given), the Reduction in [1] is 15%; in series [2], 11%.

In turn, `CN1CCN(C(c2ccccc2)c2ccc(Cl)cc2)CC1` (stereo not given) [CHLORCYCLIZINE] displayed an MED in [8] of 15. In addition, in series [9], the therapeutic safety margin (minimum lethal dose / MED) is 10.

`Cc1cnsc1C(c1ccc(CC(C)C)cc1)N1CCN(CCO)CC1` (stereo not given): the Reduction in series [3] is listed as 81%; in series [4], 86%; in series [1], 97%; in [5], 48%; in series [6] it was 85%; in [7], 48%. Moreover, the MED in [8] is 6.

On to `Cc1cc(C(O)(c2ccc(C(C)C)cc2)C2CCN(C)CC2)sn1` (stereo not given), for which the Reduction in series [3] stood at 57%; in [4], 57%; in series [1], 85%; in [5] it was 25%; in [6], 67%; in [7], 28%.

`Cc1ccc(C(c2cc(C)ns2)N2CCN(C)CC2)cc1` (stereo not given) returned a Reduction in series [2] of 9%.

As for `CC(C)c1ccc(C(c2ccns2)N2CCN(CCO)CC2)cc1` (stereo not given), the Reduction in series [3] turned out to be 49%; in series [4], 80%; in series [1] it was 89%; in [6], 74%. The MED in [8] is 5. Further, the therapeutic safety margin (minimum lethal dose / MED) in [9] was 40.

Consider `Cc1cc(C(c2ccc(C(C)C)cc2)N2CCNCC2)sn1` (stereo in doubt; 66), for which the Reduction in series [3] turned out to be 23%; in series [4] it was 59%; in [1], 73%; in [5], 4%; in [6], 68%; in series [7], 38%.

In the case of `Cc1cnsc1C(c1ccccc1Cl)N1CCN(C)CC1` (stereo not given), the Reduction in series [3] is given as 10%; in [4], 44%; in [1], 90%; in [5] it was 1%; in series [6], 80%; in series [7], 16%. The MED in series [8] is reported as 20. For the same compound, the therapeutic safety margin (minimum lethal dose / MED) in [9] was under 20.
